# Test results reported in ChEMBL document CHEMBL1130251, “Enzymatic properties of the unnatural beta-L-enantiomers of 2',3'-dideoxyadenosine and 2',3'-didehydro-2',3'-dideoxyadenosine” (J Med Chem, 1997).
# B1: Adenosine kinase (Toxoplasma gondii), Q9TVW2 (protein)
# chain: MAVDSSNSATGPMRVFAIGNPILDLVAEVPSSFLDEFFLKRGDATLATPEQMRIYSTLDQFNPTSLPGGSALNSVRVVQKLLRKPGSAGYMGAIGDDPRGQVLKELCDKEGLATRFMVAPGQSTGVCAVLINEKERTLCTHLGACGSFRLPEDWTTFASGALIFYATAYTLTATPKNALEVAGYAHGIPNAIFTLNLSAPFCVELYKDAMQSLLLHTNILFGNEEEFAHLAKVHNLVAAEKTALSTANKEHAVEVCTGALRLLTAGQNTGATKLVVMTRGHNPVIAAEQTADGTVVVHEVGVPVVAAEKIVDTNGAGDAFVGGFLYALSQGKTVKQCIMCGNACAQDVIQHVGFSLSFTSLPC
# Key:
# [1] = compound: Nc1ncnc2c1ncn2[C@H]1C=C[C@@H](CO)O1; experiment: (§1) Inhibitory activity against bovine liver adenosine Kinase; NS, […]=nonsubstrate, noninhibitor/inhibitor; details: Bos taurus
# How it was run: (§2)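 Adenosine kinase purified from bovine liver, 0.38–7.6 μg·mL⁻¹, at 37 °C. Medium: 100 mM Tris HCl pH 7.4, 100 mM KCl, 4.8 mg·mL⁻¹ BSA, 0.5 mM MgCl2, 1 mM ATP, test nucleoside. 5'-Phosphorylation monitored by C-18 HPLC (phosphate pH 6/acetonitrile gradient). Inhibition assessed against 50 μM adenosine.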
# [2] = compound: Nc1ncnc2c1ncn2[C@H]1CC[C@@H](CO)O1; experiment: as §1; details: Bos taurus; how it was run: as §2
protein,measurement,setting,value
B1,Km,[1],"NS, NI/Ado"
same,Km,[2],"NS, NI/Ado"
